Source: PubChem BioAssay (several laboratories)
In the library only some 3.9% were active in any assay of this set; here they are far more common.
SR-BI DiI inh: mouse SR-BI HDL lipid transfer inhibition; ldlA[mSR-BI] CHO cells, DiI-HDL uptake fluorescence, 3 h; Q61009; hit rate 0.96% among 320,000; inhibition, % at 12.5 µM;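 active means mean replicate inhibition of at least 70% and a set share of replicates each scoring 70 or more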;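 further: 0% = median of neutral control wells and 100% = median of positive control wells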
AHR activator: activators of human aryl hydrocarbon receptor | P35869 | AHR-responsive luciferase reporter cells, luminescence | activation, % at 5 µM | hit rate 2.5% among 320,000 | AID 2796; in the data active means activation above about 47%;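 further: 0% = vehicle wells and 100% = reference agonist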
HIF act: HIF pathway transcriptional activation; hit rate 0.32% among 300,000; activation, % at 7.5 µM (by protocol); U2OS HRE-luciferase reporter, luminescence; normalized: DMSO 0%, desferrioxamine 100%; AID 1910;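 active means mean activation of at least 10% of the iron chelator positive control signal, with at least half of replicates also reaching 10%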
SR-BI uptake up: enhances SR-BI lipid uptake from DiI-HDL. activation, % at 12.5 µM. hit rate 0.096% among 320,000. AID 504775. CHO ldlA[mSR-BI] cells, DiI-HDL uptake fluorescence, 3 h; 100 = double the neutral-control signal;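 active means mean replicate activation of at least 60% and every replicate at or above 60%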;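 further: 0% = median plate neutral-control signal and 100% = twice that signal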
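Test system: SR-BI-overexpressing, LDLR-lacking CHO cells; Medium: Ham's F12 with 0.5% BSA, HEPES 25 mM, pH 7.4; Schedule: 3 h, 37 °C; Technique: bottom-read fluorescence, 550/595 nm.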
FXN GAA850 act: increases GAA850 frataxin promoter reporter activity; HEK293 lucGAA850 FXN promoter luciferase reporter, 24 h; percent of 10 µM SAHA response; activation, % at 6 µM; hit rate 0.56% among 360,000;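 active means activation above the average of all compounds screened plus 3 SD, cutoff fixed separately per campaign, cut at about 7.5% in these data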;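 further: 0% = DMSO wells and 100% = 10 µM SAHA wells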
ABCB6 inh 2: inhibitors of human ABC transporter ABCB6. Q9NP58. K562-ABCB6 porphyrin accumulation, flow cytometry, 1 h; hits give low values. fluorescence ratio to DMSO, % at 10 µM. hit rate 0.19% among 360,000;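 active means fluorescence ratio to DMSO below 75%, the collection mean minus 3 SD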;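 further: signal is porphyrin accumulated inside mitochondria; 100% equals median channel fluorescence of DMSO control wells; lower ratio means ABCB6 inhibition with less porphyrin fluorescence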
AHR act cf: human AHR activation, confirmation. human cells, AHR-responsive luciferase reporter, luminescence. hit rate 87% among 2,300. shares compounds with AHR activator. activation, % at 9 µM. AID 2845; in the data active means activation above about 49%;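 further: HepG2 hepatoma cells carrying a DRE-driven firefly luciferase reporter; 0% = vehicle wells and 100% = reference agonist wells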
PXR act counter: activates human PXR in AHR activator counter-screen; shares compounds with AHR activator; cell-based PXR reporter, luciferase luminescence; activation, % at 11.6 µM; AID 434939; hit rate 88% among 2,300; in the data active means activation above about 11%;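 further: human hepatoma DPX-2 cells expressing full-length human PXR; 0% = DMSO and 100% = reference agonist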
Target sequence (O75469 whole entry, looked up): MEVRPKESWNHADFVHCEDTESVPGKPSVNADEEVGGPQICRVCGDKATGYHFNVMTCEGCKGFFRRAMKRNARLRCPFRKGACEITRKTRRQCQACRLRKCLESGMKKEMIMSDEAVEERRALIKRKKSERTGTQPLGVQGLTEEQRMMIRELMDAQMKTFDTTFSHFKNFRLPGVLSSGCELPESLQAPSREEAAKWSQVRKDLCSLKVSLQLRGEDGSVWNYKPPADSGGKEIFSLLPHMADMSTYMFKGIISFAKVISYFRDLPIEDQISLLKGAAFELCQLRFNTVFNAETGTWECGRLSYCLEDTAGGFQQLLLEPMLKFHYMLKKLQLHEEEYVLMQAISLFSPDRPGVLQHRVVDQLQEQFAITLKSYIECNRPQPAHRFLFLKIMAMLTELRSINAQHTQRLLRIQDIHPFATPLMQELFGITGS
Active calls of the source: *; . = no result given.

SMILES | SR-BI DiI inh | AHR activator | HIF act | SR-BI uptake up | FXN GAA850 act | ABCB6 inh 2 | AHR act cf | PXR act counter
CC(=O)c1c(C)oc2ccc(N(C(=O)C3CCCCC3)S(=O)(=O)c3cc([N+](=O)[O-])ccc3C)cc12 | -36 | -3 | 0 | 36 | -1 | 94 | . | .
COc1ccccc1NC(=O)c1sc2nc(-c3ccco3)ccc2c1N | 31 | 106* | 1 | -31 | 2 | 96 | 95* | 21*
CCN(CC)CCCN(Cc1cc2cc3c(cc2[nH]c1=O)OCO3)C(=S)NCCCOC | 6 | 3 | 3 | -6 | 0 | 103 | . | .
CCOC(=O)N1CCN(C(=O)COc2cc(C)c(Cl)c(C)c2)CC1 | 26 | 1 | 1 | -26 | -1 | 88 | . | .
CCOc1ccc2nc(NC(=O)Nc3cccs3)sc2c1 | 40 | 96* | 2 | -40 | 2 | 102 | 90* | 12*
O=c1c2ccccc2nc(-c2ccco2)n1CCCn1ccnc1 | -27 | 83* | 0 | 27 | 1 | 94 | 103* | 23*
O=C(CSCC(=O)Nc1nc(-c2ccc3c(c2)OCO3)cs1)Nc1nccs1 | 21 | 100* | 3 | -21 | -1 | 97 | 63* | 27*
COc1ccc(-c2cc(=O)[nH]c(=S)[nH]2)cc1 | -26 | 2 | 0 | 26 | 3 | 134 | . | .
CN=C(Nc1ccc(Cl)cc1)c1cccc(C(F)(F)F)c1 | 25 | 84* | 0 | -25 | 1 | 101 | 89* | 56*
CC/C(=N/Nc1ccc(Cl)cc1)c1cnnc(SC)n1 | 20 | 98* | 0 | -20 | 3 | 98 | 94* | 12*
Cc1nc(NC(=O)CSc2nc3cccnc3n2C2CCCCC2)sc1C | -21 | 20 | -1 | 21 | -1 | 100 | . | .
CC(O)(c1ccccc1)c1nc(-c2cc3ccccc3o2)cs1 (centres undefined) | . | . | . | . | 2 | 95 | . | .
CC1CCc2c(sc(NC(=O)COC(=O)c3ccccc3NCc3ccco3)c2C#N)C1 (centres undefined) | -29 | 1 | 0 | 29 | -2 | 91 | . | .
CCOc1ccc(N(C(=O)CNC(=O)c2ccco2)C(C(=O)NCC2CCCO2)c2ccccc2)cc1 (centres undefined) | . | 1 | -23 | . | 0 | 94 | . | .
CN1CCN(Cn2cc(/C=C/C(=O)c3ccccc3)c3ccccc32)CC1 | 10 | 86* | 3 | -10 | 4 | 105 | 110* | 47*
O=C(Nc1cccc(Cl)c1)N1CCc2ccccc2C1 | 9 | 114* | 3 | -9 | 6 | 98 | 118* | 30*
CN=C(Nc1ccc(Cl)cc1)c1ccc(C(F)(F)F)cc1 | -2 | 85* | 1 | 2 | 1 | 98 | 98* | 45*
Cc1ccc(F)c(NC(=S)Nc2cccc3ccccc23)c1 | -9 | 94* | 1 | 9 | 0 | 103 | 9 | 106*
C=CCCC(=O)Nc1nc(C)c(-c2csc(Nc3cc(OC)ccc3OC)n2)s1 | 56 | 117* | 2 | -56 | -6 | 104 | 69* | 62*
CC(C)Sc1nnc(NC(=O)c2ccc3c(c2)OCO3)s1 | 7 | 110* | 1 | -7 | 4 | 102 | 47 | 27*
O=[N+]([O-])c1cccc(/C([O-])=C(/C(=S)Nc2ccccc2)[n+]2ccccc2)c1 | 7 | 83* | 1 | -7 | 4 | 98 | 43 | 159*
Cc1cccc(C)c1OCc1nc2ccccc2c(=O)n1/N=C/c1c[nH]c2ccccc12 | -11 | 102* | 0 | 11 | -3 | 98 | 32 | 112*
CC(=O)c1cc(O)c2ccccc2c1O | 12 | 90* | 0 | -12 | -1 | 125 | 118* | 9
O=C(c1cn(-c2ccc(Cl)c(Cl)c2)nn1)C1CC1 | -7 | 84* | 3 | 7 | 2 | 93 | 125* | 29*
N#Cc1c(NC(=O)CSc2ncccn2)oc(-c2ccccc2)c1-c1ccccc1 | 11 | 4 | -1 | -11 | 1 | 95 | . | .
SMILES | SR-BI DiI inh | AHR activator | HIF act | SR-BI uptake up | FXN GAA850 act | ABCB6 inh 2 | AHR act cf | PXR act counter
CC1CCN(c2ccc3nnc(CCC(=O)NCC(C)c4ccccc4)n3n2)CC1 (centres undefined) | 5 | -1 | 0 | -5 | 0 | 99 | . | .
CCC(C)OC(=O)c1[nH]c2c(c1C)C(=O)CC(c1ccc(N(C)C)cc1)C2 (centres undefined) | 63 | 82* | 3 | -63 | 2 | 99 | 35 | 70*
O=c1c2ccccc2[nH]c(=S)n1CCC1=CCCCC1 | 25 | 113* | 1 | -25 | 5 | 96 | 125* | 24*
CC(=O)N1CCN(S(=O)(=O)c2ccccc2)C1c1ccccc1 (centres undefined) | -39 | 102* | 0 | 39 | -1 | 98 | 9 | 63*
O=C(COc1cccnc1[N+](=O)[O-])c1c[nH]c2ccccc12 | -8 | 87* | 0 | 8 | 3 | 105 | 108* | 16*
CCC(C)NC(=O)CCS(=O)(=O)c1ccc(Br)s1 (centres undefined) | -5 | -2 | 0 | 5 | 1 | 99 | . | .
Cc1cc(Br)ccc1NC(=O)CNC(=O)c1ccc(-n2cncn2)c([N+](=O)[O-])c1 | -17 | 5 | 0 | 17 | -1 | 98 | . | .
O=c1c2ccccc2n(Cc2ccc(Cl)cc2)c(=O)n1Cc1ccco1 | 4 | 1 | 0 | -4 | 3 | 90 | . | .
O=C(NN=C1CCCC1)c1cc(-c2ccccc2)n[nH]1 | -6 | 23 | 0 | 6 | 4 | 92 | . | .
CC(=O)c1cccc(NC(=O)NC2CCCCCCC2)c1 | 10 | 8 | 2 | -10 | 0 | 94 | . | .
O=C(C[n+]1cn(C(F)F)c2ccccc21)c1ccc(Br)cc1 | -10 | 44 | 3 | 10 | -1 | 96 | . | .
CCN1C(=O)c2ccccc2S(=O)c2ccc(C(=O)NCCN(CC(C)C)CC(C)C)cc21 (centres undefined) | 0 | 4 | -1 | 0 | 0 | 94 | . | .
CC1CCCC(NC(=O)CN2C(=O)NC(C)(c3cc(F)ccc3F)C2=O)C1C (centres undefined) | -19 | 0 | . | 19 | -2 | 98 | . | .
Nc1nc(NCCCN2CCOCC2)nc(Nc2ccc(F)cc2)c1[N+](=O)[O-] | -11 | 83* | 0 | 11 | 2 | 105 | 15 | 29*
Cc1cccc(-c2sc(Nc3ccccc3)n[n+]2-c2ccccc2)c1 | -14 | 108* | . | 14 | 0 | 100 | 50* | 132*
Cc1ccc(NC(=S)N2CCN(c3nccc(C(F)(F)F)n3)CC2)c(C)c1 | 21 | 2 | 0 | -21 | 1 | 96 | . | .
COc1cccc(NC(=O)c2ccc3c(c2)OCO3)c1 | 20 | 134* | 3 | -20 | 6 | 96 | 35 | 26*
CC1C(=O)N(Cc2cn(CCC3OCCO3)nn2)CCS(=O)(=O)N1Cc1ccc(-c2ccc(Cl)cc2)cc1 (centres undefined) | . | . | . | . | -2 | 88 | . | .
O=C(CN(C(=O)CCC(=O)Nc1nccs1)c1ccccc1F)NCc1ccc2c(c1)OCO2 | . | 4 | 0 | . | 0 | 98 | . | .
Cc1ccc(OCC(=O)Nc2cccc3ccccc23)c([N+](=O)[O-])n1 | 11 | 23 | . | -11 | 4 | 94 | . | .
